The list is not random: actives were taken first. Their share in the collection is about 2.3%.
TRPC4 act = TRPC4 (mouse) channel activation | actives 0.49% (n = 310,000) | B-score at 10 µM | HEK293 TRPC4beta/mu-opioid, Fluo4 calcium fluorescence; active compounds read high | Q9QUQ5;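 active = B-score above 5 SD of library B-scores, and initial fluorescence ratio not above library mean plus 5 SD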;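 note: positive B-score marks a calcium rise read as TRPC4 activation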
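Assay system: HEK293 stable line with TRPC4beta plus mu-opioid receptor. Times: dye 45 min RT, read 110 s. Measured by: kinetic Fluo4 calcium fluorescence. Measure: B score of integrated ratio. Controls: assay buffer as low control, maximal DAMGO as high control.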
TRPC6 activator = activators of mouse TRPC6 channel; AID 2550; actives 0.13% (n = 310,000); Q61143; B-score at 10 µM; HEK293-TRPC6 membrane potential dye fluorescence; active compounds read high;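 active = B-score of the integrated fluorescence ratio above library mean plus 3 SD, and starting fluorescence ratio within library mean plus 5 SD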;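 note: higher score means more depolarization so channel activation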
TRPC4 block = blocks the mouse TRPC4 cation channel. B-score at 10 µM. HEK293 TRPC4beta/mu-opioid, DAMGO-evoked Fluo4 calcium flux; active compounds read low. actives 0.39% (n = 300,000). AID 2247;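 active = B-score over 3 SD under the library average, no early fluorescence shift, positive overall ratio signal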
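Assay system: HEK293 cells with stable TRPC4beta plus mu-opioid receptor expression; Probe or stimulus: DAMGO in two steps, submaximal then maximal; Dosing: single-point compound dosing; Measured by: Fluo4 calcium-dye fluorescence, kinetic read; Read-out basis: B score from integrated Fluo4 fluorescence ratio.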
TRPC4 potent = TRPC4 (mouse) allosteric potentiation | Q9QUQ5 | HEK293 TRPC4beta/mu-opioid, DAMGO EC20, Fluo-4 Ca2+ flux; active compounds read high | B-score at 10 µM | actives 0.42% (n = 310,000);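 active = B-score of calcium response area above 5 SD of library B-scores, with initial fluorescence ratio within 5 SD of library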;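 note: B-score of integrated fluorescence ratio over time as area under calcium response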
TRPC6 inhibitor = mouse TRPC6 channel inhibition | Q61143 | HEK293-TRPC6, membrane potential dye, ACh-evoked depolarization; active compounds read low | B-score at 10 µM | actives 1.1% (n = 310,000);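 active = B-score under library mean minus 3 SD, initial fluorescence not abnormally high, positive integrated signal ratio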;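 note: B-score derived from integrated fluorescence ratio over the kinetic read; more negative B-score means stronger inhibition of depolarization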
* marks the source's active call; other numbers are inactive results; i = inactive.

SMILES	TRPC4 act	TRPC6 activator	TRPC4 block	TRPC4 potent	TRPC6 inhibitor
CN(C)CCNC(=O)c1ccccc1	i	i	i	i	i
CCOc1ccc(CN2CCN(c3cc(C)nc4c5c(C)cc(C)nc5nn34)CC2)cc1	50*	i	i	i	i
O=C(NC1CC1)C1=C[C@@H](C2CC2)C[C@@H](OCc2ccc(CO)cc2)O1	i	i	i	i	i
CCOc1ccccc1O[C@H](c1ccccc1)[C@H]1CNCCO1	161*	i	i	i	i
Oc1ccc(-c2[nH]ncc2-c2cccc3cccnc23)c(O)c1	i	i	i	i	i
CCOC(=O)C1(CCOc2ccccc2)CCN(Cc2cccc3c2OCO3)CC1	i	i	-7*	i	i
NC(=O)C[n+]1cccc(CNC(=O)c2ccc(OC(F)F)cc2)c1	i	i	i	i	i
CC(=O)Oc1c(C)cc(O)c2ccccc12	i	i	i	17*	i
CCCOc1ccc(C(=O)NNC(=S)NC(=O)c2ccco2)cc1	217*	i	i	i	i
CC(=O)O[C@H]1CC[C@@]2(C)C(CCC3C2CC[C@]2(C)OC(=O)CCC32)C1 (stereo not given in full)	i	i	i	10*	i
Cc1nnc(Cl)c2nn(-c3ccccc3)c(C)c12	i	i	i	i	i
O=[N+]([O-])c1ccc(SCCc2ccncc2)cc1	i	i	i	i	i
COc1ccc(C)cc1NC(=O)Nc1ccc(C(=O)N2CCCC2)cc1	i	i	i	i	i
COc1ccc(NC(=S)N2CCCC2)c(OC)c1	i	i	i	i	i
CCOC(=O)C1(Cc2ccccc2C)CCCN(Cc2ccc(NC(C)=O)cc2)C1 (stereo not given)	i	i	-9*	i	i
COc1ccc(CNCCc2ccc(Cl)cc2)cc1OCc1ccccc1	47*	i	i	i	i
Cc1cc(C(=O)CN2C(=O)C(=O)N(CC(C)C)C2=O)c(C)n1-c1ccccc1F	i	i	i	15*	i
COc1cc(CN(C)CC2CCCN(CCc3ccccc3F)C2)cc(Cl)c1OC (stereo not given)	i	i	-6*	i	i
CC(=O)c1ccc(OCCn2c(SCC(=O)O)nc3ccccc32)cc1	i	i	i	i	i
O=Cc1cc(Cl)ccc1OCCN1CCC(Cc2ccccc2)CC1	i	i	i	i	i
Cc1ccc([N+](=O)[O-])c(OCCN2CCCCCC2)c1	i	i	i	i	i
CCn1c(N2CCN(S(=O)(=O)c3ccc(Cl)cc3)CC2)nc2ccccc21	i	i	i	i	i
CN(C)CCCN(C(=O)c1ccc(S(=O)(=O)N2CCCCCC2)cc1)c1nc2ccc(F)cc2s1	336*	i	i	i	i
Cc1cc(Cl)cc(C)c1OCCCCn1ccnc1	106*	i	i	i	i
CCn1c(N2CCN(Cc3ccc([N+](=O)[O-])cc3)CC2)nc2ccccc21	124*	i	i	12*	i
SMILES	TRPC4 act	TRPC6 activator	TRPC4 block	TRPC4 potent	TRPC6 inhibitor
Cc1cccc(NC(=S)NCC(c2ccccc2)N(C)C)c1 (stereo not given)	231*	i	i	i	i
COc1ccc(CCNc2oc(-c3ccc(OC)c(OC)c3)nc2C#N)cc1	i	i	i	i	i
Cc1ccccc1NC(=O)Cc1nnc(SCC(=O)NC2CCCC2)n1C	i	i	i	i	i
CCOC(=O)C1C(=O)C=C(c2ccc(C)cc2)CC1c1cccc([N+](=O)[O-])c1 (stereo not given)	i	i	i	24*	i
CN(C)CCCN(C(=O)c1ccc(S(=O)(=O)N(C)Cc2ccccc2)cc1)c1nc2cc3c(cc2s1)OCO3	48*	i	i	i	i
CC1CCN(C(=O)Cn2nnc(-c3ccc(C(C)C)cc3)n2)CC1	i	i	i	i	i

Screening results from PubChem.
